From ChEMBL document CHEMBL4765345, “Design, synthesis, and biological evaluation of dual targeting inhibitors of histone deacetylase 6/8 and bromodomain BRPF1” (Eur J Med Chem, 2020)

Key:
THP-1 [1] = assay: Antiproliferative activity against human THP-1 assessed as reduction in cell growth at 20 uM by CellTiter-non radioactive cell proliferation assay; format: functional
THP-1 [2] = assay: Antiproliferative activity against human THP-1 assessed as reduction in cell growth at 100 uM by CellTiter-non radioactive cell proliferation assay; format: functional
[3] = target: T1, Protein deacetylase HDAC6 (Homo sapiens) (UniProt Q9UBN7); assay: Inhibition of recombinant human HDAC6 at 1 uM using Z-(Ac)Lys-AMC as substrate after 90 mins by fluorescence based micro plate assay
T1 sequence (whole entry): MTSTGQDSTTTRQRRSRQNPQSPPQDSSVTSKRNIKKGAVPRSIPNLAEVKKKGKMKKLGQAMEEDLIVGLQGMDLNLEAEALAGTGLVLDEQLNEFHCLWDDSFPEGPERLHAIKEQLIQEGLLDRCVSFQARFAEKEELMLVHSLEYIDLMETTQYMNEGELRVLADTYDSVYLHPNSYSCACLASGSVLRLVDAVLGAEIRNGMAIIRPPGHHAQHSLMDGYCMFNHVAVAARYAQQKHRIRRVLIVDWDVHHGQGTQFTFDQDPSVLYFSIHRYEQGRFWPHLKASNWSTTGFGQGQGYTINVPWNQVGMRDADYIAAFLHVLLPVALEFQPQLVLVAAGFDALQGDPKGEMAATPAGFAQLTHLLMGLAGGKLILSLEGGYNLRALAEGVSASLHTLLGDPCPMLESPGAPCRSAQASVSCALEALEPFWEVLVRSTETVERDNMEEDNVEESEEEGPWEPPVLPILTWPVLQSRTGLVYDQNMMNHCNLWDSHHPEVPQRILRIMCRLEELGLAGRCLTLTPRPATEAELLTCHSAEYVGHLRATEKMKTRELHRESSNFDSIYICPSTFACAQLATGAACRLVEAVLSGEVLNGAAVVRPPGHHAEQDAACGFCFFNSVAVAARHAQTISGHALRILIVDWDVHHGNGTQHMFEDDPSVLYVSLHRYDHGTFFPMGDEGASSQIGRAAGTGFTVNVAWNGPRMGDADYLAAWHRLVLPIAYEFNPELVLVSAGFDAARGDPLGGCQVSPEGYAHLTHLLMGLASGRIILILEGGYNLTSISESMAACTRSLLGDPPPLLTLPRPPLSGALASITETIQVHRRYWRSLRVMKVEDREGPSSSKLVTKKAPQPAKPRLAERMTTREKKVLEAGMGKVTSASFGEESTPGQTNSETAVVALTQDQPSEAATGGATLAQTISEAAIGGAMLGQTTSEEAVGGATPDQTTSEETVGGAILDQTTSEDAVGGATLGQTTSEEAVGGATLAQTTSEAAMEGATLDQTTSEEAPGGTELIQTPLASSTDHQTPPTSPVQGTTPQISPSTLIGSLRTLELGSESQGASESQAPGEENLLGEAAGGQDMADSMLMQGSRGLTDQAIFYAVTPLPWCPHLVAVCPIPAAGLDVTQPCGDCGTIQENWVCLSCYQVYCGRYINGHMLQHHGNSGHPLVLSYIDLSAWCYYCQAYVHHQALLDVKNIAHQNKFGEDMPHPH
Summary of the method: (§1)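 Recombinant human HDAC1 or HDAC6 incubated 90 min at 37 °C with 10.5 μM ZMAL (Z-(Ac)Lys-AMC) and increasing inhibitor concentrations, using a homogeneous fluorescence assay. Fluorescence read at Ex 390/Em 460 nm.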

THP-1 [4] = assay: Antiproliferative activity against human THP-1 assessed as reduction in cell growth at 1 uM by CellTiter-non radioactive cell proliferation assay; format: functional
HL-60 [5] = assay: Antiproliferative activity against human HL60 assessed as reduction in cell growth at 100 uM by CellTiter-non radioactive cell proliferation assay; format: functional
HL-60 [6] = assay: Antiproliferative activity against human HL60 assessed as reduction in cell growth at 20 uM by CellTiter-non radioactive cell proliferation assay; format: functional
Histone deacetylase 8 = target: T2, Histone deacetylase 8 (Homo sapiens, UniProt Q9BY41); assay: Inhibition of human recombinant HDAC8 using H2N-Arg-His-Lys(Ac)-Lys(Ac)-AMC as substrate after 90 mins by fluorescence based micro plate assay
T2 sequence (Q9BY41 whole entry): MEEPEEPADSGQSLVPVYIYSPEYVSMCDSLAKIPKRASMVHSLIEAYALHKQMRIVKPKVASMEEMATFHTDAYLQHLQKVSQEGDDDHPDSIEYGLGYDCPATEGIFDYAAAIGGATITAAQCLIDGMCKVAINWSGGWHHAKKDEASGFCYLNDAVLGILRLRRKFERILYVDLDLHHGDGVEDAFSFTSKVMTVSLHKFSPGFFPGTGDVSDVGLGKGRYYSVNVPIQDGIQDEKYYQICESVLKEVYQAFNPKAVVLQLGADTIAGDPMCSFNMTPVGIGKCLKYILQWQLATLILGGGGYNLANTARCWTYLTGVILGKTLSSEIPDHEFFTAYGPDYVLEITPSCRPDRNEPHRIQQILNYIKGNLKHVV

HL-60 [7] = assay: Antiproliferative activity against human HL60 assessed as reduction in cell growth at 4 uM by CellTiter-non radioactive cell proliferation assay; format: functional
Summary of the method: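 HL60 cells plated at 5000 per well and given inhibitor or DMSO vehicle immediately. Compounds diluted from 200x DMSO stocks; three replicates per concentration. Growth read by CellTiter 96 Aqueous (MTS) assay. GI50 is the concentration cutting metabolically active cells by 50% versus DMSO control, taken from absorbance against log concentration.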

Histone deacetylase 1 [8] = target: T3, Histone deacetylase 1 (Homo sapiens, UniProt Q13547); assay: Inhibition of recombinant human HDAC1 at 10 uM using Z-(Ac)Lys-AMC as substrate after 90 mins by fluorescence based micro plate assay; summary of the method: as §1
T3 sequence (Q13547 whole entry): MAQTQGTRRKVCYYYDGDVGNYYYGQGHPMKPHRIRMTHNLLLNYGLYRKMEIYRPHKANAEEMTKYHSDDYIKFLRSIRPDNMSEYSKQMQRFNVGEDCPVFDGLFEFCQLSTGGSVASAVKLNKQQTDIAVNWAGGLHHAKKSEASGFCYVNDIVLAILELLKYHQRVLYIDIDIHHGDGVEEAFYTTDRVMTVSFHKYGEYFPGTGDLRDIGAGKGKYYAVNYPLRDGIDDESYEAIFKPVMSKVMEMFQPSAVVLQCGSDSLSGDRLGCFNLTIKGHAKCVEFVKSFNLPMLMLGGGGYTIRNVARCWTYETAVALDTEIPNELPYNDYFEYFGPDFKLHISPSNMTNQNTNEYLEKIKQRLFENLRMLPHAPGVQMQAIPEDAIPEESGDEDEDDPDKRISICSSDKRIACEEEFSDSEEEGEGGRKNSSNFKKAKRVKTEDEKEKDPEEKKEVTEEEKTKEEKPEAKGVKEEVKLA

[9] = target: T1, Protein deacetylase HDAC6 (Homo sapiens); assay: Inhibition of recombinant human HDAC6 at 10 uM using Z-(Ac)Lys-AMC as substrate after 90 mins by fluorescence based micro plate assay; summary of the method: as §1
Histone deacetylase 1 [10] = target: T3, Histone deacetylase 1; assay: Inhibition of recombinant human HDAC1 at 1 uM using Z-(Ac)Lys-AMC as substrate after 90 mins by fluorescence based micro plate assay; summary of the method: as §1
HL-60 [11] = assay: Antiproliferative activity against human HL60 assessed as reduction in cell growth at 1 uM by CellTiter-non radioactive cell proliferation assay; format: functional
Histone deacetylase 1 [12] = target: T3, Histone deacetylase 1; assay: Inhibition of recombinant human HDAC1 using Z-(Ac)Lys-AMC as substrate after 90 mins by fluorescence based micro plate assay; summary of the method: as §1
Peregrin = target: T4, Peregrin (Homo sapiens, UniProt P55201); assay: Binding affinity to BRPF1 (unknown origin) by Isothermal titration calorimetry; details: read-out: Kd
T4 sequence (P55201 whole entry): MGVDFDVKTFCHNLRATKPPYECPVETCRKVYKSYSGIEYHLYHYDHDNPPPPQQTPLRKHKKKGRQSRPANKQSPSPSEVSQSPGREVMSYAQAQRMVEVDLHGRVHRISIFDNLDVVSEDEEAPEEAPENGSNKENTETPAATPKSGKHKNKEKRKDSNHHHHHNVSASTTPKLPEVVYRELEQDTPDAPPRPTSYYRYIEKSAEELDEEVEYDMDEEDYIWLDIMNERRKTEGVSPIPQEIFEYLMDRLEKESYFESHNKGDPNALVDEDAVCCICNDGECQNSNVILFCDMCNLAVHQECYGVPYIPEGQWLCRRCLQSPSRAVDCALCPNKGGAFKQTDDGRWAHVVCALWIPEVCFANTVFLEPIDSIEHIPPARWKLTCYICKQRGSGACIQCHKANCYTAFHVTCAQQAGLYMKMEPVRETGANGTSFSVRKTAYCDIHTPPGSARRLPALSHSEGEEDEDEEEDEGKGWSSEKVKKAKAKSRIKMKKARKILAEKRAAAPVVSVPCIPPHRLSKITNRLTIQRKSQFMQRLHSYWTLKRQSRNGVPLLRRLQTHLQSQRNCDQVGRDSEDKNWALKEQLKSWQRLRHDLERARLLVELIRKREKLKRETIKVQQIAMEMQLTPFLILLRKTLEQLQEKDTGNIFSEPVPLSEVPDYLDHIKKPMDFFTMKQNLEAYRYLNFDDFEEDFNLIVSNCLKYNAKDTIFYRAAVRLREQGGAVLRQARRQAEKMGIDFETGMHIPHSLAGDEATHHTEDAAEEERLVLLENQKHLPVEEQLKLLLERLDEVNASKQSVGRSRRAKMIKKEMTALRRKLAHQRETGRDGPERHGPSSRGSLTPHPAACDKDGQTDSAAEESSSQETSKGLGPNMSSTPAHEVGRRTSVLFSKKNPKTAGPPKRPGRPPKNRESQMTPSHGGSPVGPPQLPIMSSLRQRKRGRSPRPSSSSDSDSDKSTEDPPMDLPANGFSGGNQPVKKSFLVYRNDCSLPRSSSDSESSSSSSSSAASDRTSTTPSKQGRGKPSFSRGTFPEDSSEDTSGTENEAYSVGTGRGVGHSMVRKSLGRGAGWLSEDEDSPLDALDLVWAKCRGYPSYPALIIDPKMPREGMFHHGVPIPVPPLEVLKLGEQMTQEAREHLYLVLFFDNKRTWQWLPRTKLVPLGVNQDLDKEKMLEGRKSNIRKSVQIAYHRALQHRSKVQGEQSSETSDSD
Summary of the method: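 Isothermal titration calorimetry with recombinant BRPF1 (200–400 μM) in the injection syringe titrated into ligand (20–40 μM) in the sample cell. Kd was fitted from the titrations and reported with its P99 interval.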

[13] = target: T5, Protein deacetylase HDAC6 (Homo sapiens, UniProt Q9UBN7); assay: Inhibition of recombinant human HDAC6 using Z-(Ac)Lys-AMC as substrate after 90 mins by fluorescence based micro plate assay; summary of the method: as §1
T5 sequence (Q9UBN7 whole entry): T1 sequence (whole entry)

SMILES | inhibition at 20 µM (THP-1 [1]) [%] | inhibition at 100 µM (THP-1 [2]) [%] | inhibition [3] [%] | inhibition at 1 µM (THP-1 [4]) [%] | inhibition at 100 µM (HL-60 [5]) [%] | inhibition at 20 µM (HL-60 [6]) [%] | IC50 (Histone deacetylase 8) [nM] | inhibition at 4 µM (HL-60 [7]) [%] | inhibition (Histone deacetylase 1 [8]) [%] | inhibition [9] [%] | inhibition (Histone deacetylase 1 [10]) [%] | inhibition at 1 µM (HL-60 [11]) [%] | IC50 (Histone deacetylase 1 [12]) [nM] | Kd (Peregrin) [nM] | IC50 [13] [nM]
COc1ccc(C(=O)NO)cc1CS(=O)(=O)Nc1ccc2c(c1)cc(C)c(=O)n2C | 0 | 0 | 14 | 0 | 0 | 0 | 158 | 0 | 29 | 63 | 4 |  |  |  | 
Cc1cc2cc(NS(=O)(=O)Cc3ccc(C(=O)NOCc4ccc(O)cc4)cc3)ccc2n(C)c1=O | 1 | 91 |  | 0 |  |  |  |  |  |  |  |  |  |  | 
COc1ccc(C(=O)NO)cc1CNc1ccc2c(c1)cc(C)c(=O)n2C |  |  | 40 |  |  |  | 555 |  | 31 | 68 |  |  |  |  | 
COc1ccc(C(=O)NOCc2ccccc2)cc1S(=O)(=O)Nc1ccc2c(c1)cc(C)c(=O)n2C | 20 |  |  |  | 13 |  |  |  |  |  |  | 2 |  |  | 
COc1ccc(C(=O)NOCc2ccc(OC(C)=O)cc2)cc1S(=O)(=O)Nc1ccc2c(c1)cc(C)c(=O)n2C | 3 | 27 |  |  | 95 | 0 |  |  |  |  |  | 0 |  |  | 
Cc1cc2cc(NS(=O)(=O)Cc3cccc(C(=O)NO)c3)ccc2n(C)c1=O | 0 | 0 | 3 | 0 | 0 | 0 | 465 | 0 | 26 | 33 | 2 |  |  |  | 
COC(=O)c1ccc(S(=O)(=O)Nc2ccc3c(c2)cc(C)c(=O)n3C)cc1 | 85 | 95 |  | 0 | 68 | 22 |  |  |  |  |  | 5 |  |  | 
Cc1cc2cc(NCc3cc(C(=O)NO)ccc3Cl)ccc2n(C)c1=O |  |  | 28 |  |  |  | 3190 |  | 20 | 84 |  |  |  |  | 
COC(=O)c1ccc(CS(=O)(=O)Nc2ccc3c(c2)cc(C)c(=O)n3C)cc1 | 9 | 93 |  | 0 | 78 | 14 |  |  |  |  |  | 15 |  |  | 
Cc1cc2cc(NC(=O)c3cc(C(=O)NO)ccc3Cl)ccc2n(C)c1=O |  |  |  |  |  |  | 113 |  |  |  |  |  |  |  | 
COc1ccc(C(=O)NO)cc1C(=O)Nc1ccc2c(c1)cc(C)c(=O)n2C |  |  |  |  |  |  | 65 |  |  |  |  |  | 6900 | 857 | 709
COc1cc(C(=O)NO)ccc1CS(=O)(=O)Nc1ccc2c(c1)cc(C)c(=O)n2C | 0 |  | 15 |  | 0 | 0 | 231 | 0 | 29 | 46 | 11 |  |  | 1580 | 
